These results are taken from ChEMBL document CHEMBL1142554, “Lyngbyastatin 2 and norlyngbyastatin 2, analogues of dolastatin G and nordolastatin G from the marine cyanobacterium Lyngbya majuscula” (J Nat Prod, 1999).

The subject of data set [1] is KB. Briefly: Cytotoxicity against human KB cells. It counts as functional, cell-based.
Data set [2] is described as follows: Inhibition of microfilament assembly.
Data set [3] in a line: Inhibition of microtubule assembly.
The species entered for data set [4] is Mus musculus. Briefly: Toxicity in mouse. It counts as organism-based. The settings on record: in vivo.
In data set [5] the target is T1, DNA topoisomerase 1 (Homo sapiens) (UniProt P11387).
T1 sequence (whole entry): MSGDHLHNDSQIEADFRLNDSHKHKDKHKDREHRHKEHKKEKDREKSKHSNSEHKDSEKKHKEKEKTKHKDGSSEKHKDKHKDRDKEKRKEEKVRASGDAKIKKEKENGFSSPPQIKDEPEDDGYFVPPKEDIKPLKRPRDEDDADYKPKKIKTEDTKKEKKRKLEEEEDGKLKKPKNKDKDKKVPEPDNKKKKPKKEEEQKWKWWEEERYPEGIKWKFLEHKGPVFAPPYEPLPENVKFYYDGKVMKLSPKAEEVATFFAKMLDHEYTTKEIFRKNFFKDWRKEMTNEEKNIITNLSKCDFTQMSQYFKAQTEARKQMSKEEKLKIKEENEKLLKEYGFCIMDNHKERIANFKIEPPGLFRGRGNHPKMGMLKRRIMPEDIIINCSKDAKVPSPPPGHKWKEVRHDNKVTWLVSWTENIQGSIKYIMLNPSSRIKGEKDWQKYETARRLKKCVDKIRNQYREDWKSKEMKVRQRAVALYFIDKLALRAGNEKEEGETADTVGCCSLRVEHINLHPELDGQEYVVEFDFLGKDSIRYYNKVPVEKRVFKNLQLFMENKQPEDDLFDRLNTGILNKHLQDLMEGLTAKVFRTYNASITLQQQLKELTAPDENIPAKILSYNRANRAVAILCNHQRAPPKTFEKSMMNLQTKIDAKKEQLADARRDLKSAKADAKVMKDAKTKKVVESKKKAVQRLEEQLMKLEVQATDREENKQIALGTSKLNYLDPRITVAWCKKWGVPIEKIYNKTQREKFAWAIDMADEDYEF
Briefly: Inhibition of topoisomerase 1.

For data set [6], the system named is LoVo. The data set is described as follows: Cytotoxicity against human LoVo cells. It counts as functional, cell-based.
Data set [7] concerns MC-38. Briefly: Cytotoxicity against mouse C38 cells at 1.8 mg/kg by in vivo assay. It counts as functional, organism-based. The arrangement: dose 1.8 mg/kg. In short, it runs like this: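 In vivo mouse model bearing the murine colon adenocarcinoma C38, with compound dosed at 1.8 mg/kg or lower.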

In brackets after ≈: the same amount, converted by molar mass. Activity calls are given as the source filed them. No cut-off for these calls is given here. Starred links: 1 amine or outer side, 2 acyl side, 3 side chain; linkers in the order of their positions; H or OH if unused. Positions of bridges follow the written chain, without caps; N, C: chain ends. Non-standard residues stand in square brackets, D forms with d. Residues, ends and D or L forms follow the SMILES beside them. X1 = CC[C@H](CCC[C@@H](O)[C@@H](C)C(=O)O[C@H](C)[C@@H](C)C/C=C(C)/C(=C\C(=O)[*:1])OC)O[*:2]; X2 = CC[C@H](CCC[C@@H](O)[C@@H](C)C(=O)O[C@H](C)[C@@H](C)C/C=C(\C)C(=O)CC(=O)[*:1])O[*:2]; NMeI = CC[C@H](C)[C@H](NC)C(=O)O; NMeV = CN[C@H](C(=O)O)C(C)C; NMeS = CN[C@@H](CO)C(=O)O

For the molecule `CC[C@@H]1CCC[C@@H](O)[C@@H](C)C(=O)O[C@H](C)[C@@H](C)C/C=C(C)/C(OC)=C\C(=O)N(C)[C@@H]([C@@H](C)CC)C(=O)N(C)[C@@H](C(C)C)C(=O)N(C)[C@@H](COC)C(=O)N2CCC[C@H]2C(=O)N(C)[C@@H](C(C)C)C(=O)N2CCC[C@H]2C(=O)O1` [LYNGBYASTATIN 2] ([NMeI][NMeV][NMeS](Me)P[NMeV]P; linker N-C via X1), the IC50 in data set [1] came out at 0.02 µg/mL (≈ 0.0189 µM); in data set [6] it was 0.014 µg/mL (≈ 0.0132 µM). In addition, the result in data set [2], in data set [3], in data set [5] and in data set [7] was inactive. The same molecule returned an LD100 in data set [4] of 3 mg/kg.

`CC[C@@H]1CCC[C@@H](O)[C@@H](C)C(=O)O[C@H](C)[C@@H](C)C/C=C(\C)C(=O)CC(=O)N(C)[C@@H]([C@@H](C)CC)C(=O)N(C)[C@@H](C(C)C)C(=O)N(C)[C@@H](COC)C(=O)N2CCC[C@H]2C(=O)N(C)[C@@H](C(C)C)C(=O)N2CCC[C@H]2C(=O)O1` [NORLYNGBYASTATIN 2] ([NMeI][NMeV][NMeS](Me)P[NMeV]P; linker N-C via X2): the IC50 was 0.93 µg/mL (≈ 0.89 µM) in data set [1] and 0.475 µg/mL (≈ 0.454 µM) in data set [6]. Also, the result in data set [2], in data set [3] and in data set [5] was inactive.
